KCNK3 inh = human KCNK3 channel inhibition, primary screen; O14649; CHO-KCNK3 thallium flux, FluxOR fluorescence; active compounds read low; B-score at 10 µM; actives 0.84% (n = 340,000); AID 602410;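 active = B-score under library mean minus 4 SD, starting fluorescence ratio at most library mean plus 5 SD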;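 note: more negative B-score means stronger inhibition of thallium flux through KCNK3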
Kir21 inh = inhibitors of mouse Kir2.1 inward-rectifier potassium channel; AID 1672; actives 0.85% (n = 310,000); P35561; B-score at 10 µM; HEK293-Kir2.1, FluxOR thallium flux fluorescence; active compounds read low;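 active = fluorescence ratio B-score at or below minus 3 SD of library scores, with starting-brightness B-score within 2 SD, cut at about -4.2 in these data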;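 note: channel flux triggered by added potassium and thallium sulfate stimulus; B-score of peak minus minimum fluorescence over baseline after thallium stimulus; more negative B-score means stronger Kir2.1 block with less thallium influx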
KCNK9 inh = blocks the human KCNK9 two-pore domain potassium channel | Q9NPC2 | HEK293 KCNK9, FluxOR thallium flux fluorescence; active compounds read low | B-score at 10 µM | actives 1.2% (n = 310,000);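 active = ratio B-score over 3 SD below the library mean, with starting fluorescence within 5 SD of its mean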;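 note: negative B-score means less thallium flux so channel inhibition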
hERG protect = hERG (human) protection from proarrhythmic block; Q12809; CHO-hERG, FluxOR thallium flux, dofetilide IC70 present; activation (rescue from dofetilide block), less the hit threshold, % at 10 µM; actives 0.51% (n = 310,000); AID 1511;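 active = activation above the mean of controls blocked by dofetilide plus 5 SD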;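 note: thallium influx through hERG after potassium depolarization seen as dye fluorescence rise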
KCNQ1 pot = potentiates or activates the human KCNQ1 potassium channel; P51787; CHO-K1 KCNQ1, thallium flux FluxOR fluorescence; active compounds read high; B-score at 10 µM; actives 0.35% (n = 310,000);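 active = fluorescence ratio B-score, a plate-corrected score, at least three library SD, with initial intensity B-score within 5 SD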
Target sequence (P51787 whole entry, looked up): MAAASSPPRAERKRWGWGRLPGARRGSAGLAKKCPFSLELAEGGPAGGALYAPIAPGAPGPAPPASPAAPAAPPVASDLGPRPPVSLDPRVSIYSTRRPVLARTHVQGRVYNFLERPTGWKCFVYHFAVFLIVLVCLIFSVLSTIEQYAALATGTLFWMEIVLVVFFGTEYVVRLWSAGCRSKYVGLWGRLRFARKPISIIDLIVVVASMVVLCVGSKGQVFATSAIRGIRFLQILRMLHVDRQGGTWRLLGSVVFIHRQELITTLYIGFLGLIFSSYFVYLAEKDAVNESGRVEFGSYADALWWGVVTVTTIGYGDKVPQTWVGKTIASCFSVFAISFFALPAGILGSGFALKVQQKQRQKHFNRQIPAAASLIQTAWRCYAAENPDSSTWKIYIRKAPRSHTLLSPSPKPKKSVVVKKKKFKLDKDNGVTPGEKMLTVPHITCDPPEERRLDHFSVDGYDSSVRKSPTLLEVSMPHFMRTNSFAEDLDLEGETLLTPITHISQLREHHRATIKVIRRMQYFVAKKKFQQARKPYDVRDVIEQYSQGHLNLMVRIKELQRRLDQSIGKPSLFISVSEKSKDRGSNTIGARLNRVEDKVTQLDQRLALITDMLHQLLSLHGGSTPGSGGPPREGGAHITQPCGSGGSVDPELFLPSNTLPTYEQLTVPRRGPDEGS
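Test system: CHO-K1 cells stably expressing KCNQ1 / Medium: assay buffer / Also added: depolarizing K+/Tl+ stimulus, K2SO4 and Tl2SO4 each 12.5 mM in 5x stock / Incubation: 90 min dye loading and 20 min compound exposure, both at room temperature / Signal: thallium influx via FluxOR fluorescence, kinetic imaging / Evaluation: B score of baseline-normalized fluorescence ratio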
KCNQ1 block = human KCNQ1 channel inhibition | P51787 | CHO-K1 KCNQ1, FluxOR thallium flux fluorescence; active compounds read high | B-score at 10 µM | actives 1.3% (n = 310,000) | AID 2642;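 active = compounds whose thallium flux B-score, printed positive for inhibition, exceeds three library SD while starting fluorescence stays within three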;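 note: channel opened by potassium depolarization with thallium stimulus after 20 min compound exposure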
The depositor's hits bear a star; i = inactive; . = no result given. The list is not random: actives were taken first. Their share in the collection is about 3.7%.

SMILES	KCNK3 inh	Kir21 inh	KCNK9 inh	hERG protect	KCNQ1 pot	KCNQ1 block
CCCCCCCCCCCCN1[C@@H](CC(=O)OC)c2cc(C(F)(F)F)ccc2S1(=O)=O	i	1.53	i	-2.9	i	i
O=[N+]([O-])c1ccc(-c2nc3ccc([N+](=O)[O-])cc3[nH]2)cc1	i	0.33	i	-6.1	i	i
O=C(O)CN1C(=O)/C(=C\c2cn(CC(=O)N3CCOCC3)c3ccccc23)SC1=S	i	-7.73	i	-15.0	i	6*
N=c1sccn1CC(=O)Nc1ccc([N+](=O)[O-])cc1Cl	i	0.26	i	-9.2	i	i
O=C(NC(=S)NC1CCCc2ccccc21)c1ccc(F)cc1 (stereo not drawn)	i	-0.62	i	-7.9	9*	i
COc1cc(/C=C/C(=O)N(C)CC(=O)Nc2ccccc2Br)cc2c1OCCO2	i	.	.	.	.	.
CCOC(=O)c1c(C)nc(C)c2c(=O)oc3ccccc3c12	i	1.11	i	-15.2	i	i
CCN(CC)c1ccc(C=Nc2ccccc2C)c(O)c1	i	1.04	i	-8.5	i	i
COc1cccc(NC(=O)CN(C)C(=O)CC2CCCCC2)c1	i	.	.	.	.	.
O=[N+]([O-])c1ccc2c(c1)C=C1CCCCC1(N1CCCCC1)O2 (stereo not drawn)	i	0.97	-7.44*	-8.0	i	i
Cc1nc2c(C#N)c[nH]n2c(=O)c1CCO	i	0.97	i	-10.3	i	i
CCCN(CC(=O)Nc1ccc(F)c(F)c1F)C(=O)CN1C(=O)NC2(CCCCC2)C1=O	i	.	.	.	.	.
COc1ccc(C(c2nnnn2C(C)(C)C)N2CCN(c3nc4ccccc4s3)CC2)cc1 (stereo not drawn)	i	0.13	-7.11*	-10.2	i	i
Cc1onc(-c2ccccc2)c1CNS(=O)(=O)c1cccc(Br)c1	i	-6.36*	i	-9.2	i	i
CCOC(=O)CSc1nnc(CNc2ccc(Cl)cc2)n1Cc1ccccc1	i	-2.52	i	-15.2	i	8*
CNCCC(Oc1ccc(C(F)(F)F)cc1)c1ccccc1 (stereo not drawn)	i	-2.61	i	.	i	i
CCCCN(CCCC)c1nc(OC)nc(-n2nnc(C(C)=O)c2C)n1	i	-0.01	-6.6*	-15.9	i	i
OC(CNCc1ccccc1)Cn1ccc2ccccc21 (stereo not drawn)	i	-5.15*	i	-3.8	i	i
CCc1cc2c(=O)c(-c3ccc4c(c3)OCCO4)c(C)oc2cc1OS(C)(=O)=O	i	0.55	i	-3.1	i	i
COc1ccc(CCNC(=O)C2CCCN(S(=O)(=O)c3ccccc3)C2)cc1 (stereo not drawn)	i	-0.28	i	-12.7	i	i
Cc1cc(C)n(CCc2nc(-c3ccc(F)cc3)cs2)n1	i	-0.03	i	-10.5	i	i
CC(=O)c1cccc(NC(=O)c2cccc(NC(=O)c3ccco3)c2)c1	i	1.79	i	-8.2	i	i
CCCCCCc1cc2cc(S(=O)(=O)c3ccc(Cl)cc3)c(=O)oc2cc1O	i	1.56	i	-1.1	i	11*
CN(CCOc1ccccc1)C(=O)C1CCC(=O)N(CCN2CCOCC2)C1 (stereo not drawn)	i	-0.44	i	-9.9	i	i
CC(C)Oc1ccc(OCCSc2nc3ccccc3n2CC(=O)O)cc1	i	-0.46	i	-7.6	i	i
SMILES	KCNK3 inh	Kir21 inh	KCNK9 inh	hERG protect	KCNQ1 pot	KCNQ1 block
COCCNC(=O)/C(C#N)=C/c1ccc(N2CCOCC2)o1	i	-6.7	i	-20.6	i	i
Cc1ccc2c(c1)C1CN(C)CCC1N2C(=S)NC(=O)c1ccc(Br)cc1 (stereo not drawn)	i	0.01	i	-1.6	22*	i
CC(=O)c1cccc(CN(C)CC2CCCN(CCc3ccccc3C)C2)c1 (stereo not drawn)	i	-6.45*	i	-0.8	i	i
Cc1cc(CN(C)C)c(O)c(C2(C)CCCCC2)c1	i	-1.96	i	-6.1	i	i
COc1ccc(Nc2nc(N)nc(C(F)(F)F)n2)c(OC)c1	i	1.3	i	-3.7	i	i
Cc1ccccc1C(=O)NNC(=S)NC(=O)c1ccc(Cl)cc1Cl	i	1.44	i	-15.2	15*	i
O=C(c1ccc(-c2ccccc2Cl)o1)N1CCCCCCC1	i	.	.	.	.	.
CCOC(=O)C1CCN(Cc2c(F)cccc2Cl)CC1	i	0.6	i	-10.3	i	i
CCCCC(C(=O)NC(C)(C)C)N(Cc1ccccc1Cl)C(=O)c1snc(C(N)=O)c1N (stereo not drawn)	i	0.09	i	-16.2	i	6*
CCC1C(=O)CC(c2ccc([N+](=O)[O-])cc2)NC1c1ccc([N+](=O)[O-])cc1 (stereo not drawn)	i	0.14	i	-15.4	i	8*
C/C=C/c1ccc(OCCN2CCc3ccccc3C2)c(OC)c1	i	-11.2*	i	-17.5	i	i
COc1ccc(Cn2c(-c3ccc(C)cc3)c[n+]3ccccc23)cc1	i	-0.88	i	-25.1	i	i
S=c1[nH]nc(-c2cccs2)n1/N=C/c1cn(-c2ccccc2)nc1-c1cccs1	i	-2.39	i	-14.4	i	i
COC(=O)C12CC3CC(C1)CC(n1cnc(Cl)n1)(C3)C2	i	0.53	i	-6.3	i	i
N#C/C(=C/c1ccc(N2CCOCC2)o1)C(=O)Nc1ccccc1	i	-3.73	-6.58*	-33.6	i	i
O=c1c(-c2ccc(Cl)cc2)[n+]([O-])c2ccccc2n1O	i	-0.1	i	40.2*	32*	i
CCCOC(=O)/C(C(N)=NCc1ccccc1)=C(\O)OCCC	i	-2.59	-6.59*	-8.3	i	i
CC[n+]1ccc(/C=C/c2c[nH]c3ccccc23)cc1	i	-5.94	i	-24.1	i	10*
O=C(COc1coc(CN2CCc3ccccc3C2)cc1=O)N1CCOCC1	i	-0.68	i	-15.3	i	i
O=C(N/N=C\c1ccc(-c2ccccc2[N+](=O)[O-])o1)C1COc2ccccc2O1 (stereo not drawn)	i	0.11	-6.84*	-20.5	i	i
O=C(COC(=O)c1ccc(O)cc1O)N=c1sccn1Cc1ccccc1Cl	i	-1.9	-6.92*	-9.7	i	i
CN(C)C(CNC(=O)c1ccc(-c2ccccc2)cc1)c1ccccc1 (stereo not drawn)	i	-3.14	i	-11.4	i	6*
Cc1nc(SCC(=O)NCCc2ccccc2)nc(C)c1C	i	-1.27	i	-1.4	i	i
